Bioassay records deposited in PubChem by The Scripps Research Institute Molecular Screening Center.
OXTR agonist – activates the human oxytocin receptor; P30559; CHO-OTR cells, Fluo-8 calcium fluorescence; normalized: DMSO 0%, oxytocin 100%; activation, % at 3 µM; 320,000 tested, 0.32% active;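 active means activation above the mean of all tested compounds plus 3 SD, cutoff set per screening run, cut at about 20% in these data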;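 further: peak over basal fluorescence ratio from a 100 s FLIPR kinetic read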
TAAR1 agonist – agonists of human TAAR1; CHO RD-HGA16 TAAR1, Fluo-8 calcium fluorescence; vehicle wells 0%, saturating PEA agonist 100%; activation, % at 3 µM; Q96RJ0; 360,000 tested, 0.99% active;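 active means activation above the mean activation of all test compounds in the run plus 3 SD, cut at about 38% in these data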
Target sequence (Q96RJ0 whole entry, looked up): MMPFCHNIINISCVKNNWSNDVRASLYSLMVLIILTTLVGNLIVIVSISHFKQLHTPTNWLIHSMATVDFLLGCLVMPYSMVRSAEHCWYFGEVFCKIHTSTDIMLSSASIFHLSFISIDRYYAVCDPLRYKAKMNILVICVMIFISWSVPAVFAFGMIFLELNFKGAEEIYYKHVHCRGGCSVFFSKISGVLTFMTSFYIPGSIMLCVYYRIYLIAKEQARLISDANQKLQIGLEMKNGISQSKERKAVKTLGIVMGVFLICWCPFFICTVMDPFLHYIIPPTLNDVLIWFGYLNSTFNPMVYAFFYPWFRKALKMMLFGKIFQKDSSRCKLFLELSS
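Assay system – CHO-derived RD-HGA16 cells with stable Gα16 and human TAAR1 · Compound dosing – one-point dosing at 3 µM (nominal) · Incubation – 17-24 h seeding, 75 min 37 °C dye, 30 min RT · Measured by – kinetic Fluo-8 calcium fluorescence · Control set – DMSO vehicle as 0%, PEA at EC100 as 100% · Repeats – single well for each compound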
V1aR counter – counter-screen for oxytocin receptor agonists: human V1a receptor agonists | P37288 | CHO-V1R cells, Fluo-8 calcium fluorescence, agonist mode; 0% DMSO, 100% 3 nM vasopressin | activation, % at 3 µM | 320,000 tested, 0.25% active | AID 2797;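 active means activation above the mean activation of all tested compounds plus 3 SD, per screening run, cut at about 20% in these data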;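 further: signal is peak over basal fluorescence ratio across a 100 second FLIPR read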
OXTR potentiator – potentiates the human oxytocin receptor response | CHO-OTR cells, Fluo-8 calcium fluorescence, potentiator mode; 0% = oxytocin EC15, 100% = EC100 | 320,000 tested, 0.061% active | P30559 | AID 2445 | activation, % at 3 µM;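 active means activation above that plate's cutoff, the mean activation of tested compounds plus 3 SD, cut at about 6.6% in these data, passing the limit was not always enough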;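 further: 100% uses oxytocin at 75 nM as the full agonist control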
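Assay system: CHO cell line stably expressing human OTR | Also added: Oxytocin at about EC15, sub-maximal agonist stimulus | Times: Compound 6 min at room temperature before oxytocin, 100 s read | Measured by: Fluo-8 intracellular calcium fluorescence, ex 470-495, em 515-575 nm | Controls: EC15 oxytocin alone as 0%, 75 nM oxytocin as 100%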
TAAR1 antagonist – antagonists of human TAAR1 | inhibition, % at 3 µM | CHO RD-HGA16 TAAR1, Fluo-8 calcium fluorescence, antagonist | 360,000 tested, 1.5% active;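 active means inhibition above a per-plate cutoff, the mean inhibition of test compounds on that plate plus 3 SD, cut at about 49% in these data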;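 further: 0% = DMSO plus EC80 beta-PEA response and 100% = DMSO alone without agonist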
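Test system: RD-HGA16 CHO cells with stable hTAAR1 and Gα16 / Probe or stimulus: EC80 β-phenethylamine stimulus / Times: seeding 17-24 h prior, 75-min 37 °C, 30-min RT dye loading / Detection: Fluo-8 calcium-sensitive fluorescence / Read-out basis: % inhibition scaled between DMSO and EC80 PEA controls / Repeats: singlicate, one well per test compound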
The depositor's hits bear a star; · = no result given. The list is not random: actives were taken first. Their share in the collection is about 2.3%.

SMILES	OXTR agonist	TAAR1 agonist	V1aR counter	OXTR potentiator	TAAR1 antagonist
O=C(NCCc1cn2ccccc2n1)c1cc(COc2ccc3ncccc3c2)on1	16	21	13	-16	87*
COc1ccc(-c2cc3nc(-c4ccccc4)cc(N4CCC(O)CC4)n3n2)cc1	2	12	1	-15	49*
CC(=O)Oc1c(S(=O)(=O)c2ccc(C)cc2)c(C)nn1C(C)(C)C	-2	5	-1	-8	-1
Fc1ccc2[nH]c3c(N4CCN(c5ccccc5)CC4)ncnc3c2c1	15	22	11	-33	57*
Cc1cc(C)cc(-n2c(C)cc(C(=O)CSc3nnnn3C)c2C)c1	7	38*	3	-23	44
N#Cc1ccccc1CSc1ccc(-c2nc3ccccc3[nH]2)cn1	10	13	5	-10	50*
COc1ccc(OC)c(-c2c3cc(O)c(=O)cc-3oc3cc(O)c(O)cc23)c1	715*	·	486*	-12	·
C#CCNC(=O)C[C@H]1C[C@@]2(C(=O)OC)C(=C[C@H](C3CCCC3)O[C@@H]2C)N(CCCCCCCC)C1=O	·	-2	·	·	-24
C[C@H]1CN([C@@H](C)CO)C(=O)c2cccc(NC(=O)Nc3ccc(C(F)(F)F)cc3)c2O[C@H]1CN(C)C	0	8	2	-7	5
CCc1c(-c2ccc(OC)cc2)ncn1CCc1ccccc1OC	·	18	·	·	-16
CCc1ccc(CNC(=O)c2cc3c(C)nc4ccccc4c3o2)cc1	3	0	6	-7	45
CC(C)(C)OC(=O)N1CCC2CCN(S(=O)(=O)c3ccccc3)CC21 (stereo not drawn)	·	0	·	·	-14
O=C1NC(=O)C2(CCOc3ccc(F)cc32)N1 (stereo not drawn)	·	0	·	·	0
CCOC(=O)c1sc2nc(CSc3ccccc3)nc(N3CCCN(C)CC3)c2c1C	17	38*	7	-8	-13
CCCCNC(=O)C1CC(c2cccc([N+](=O)[O-])c2)=NO1 (stereo not drawn)	0	5	1	-4	13
COC(=O)C1=C(C)N(Cc2ccccc2C(F)(F)F)C(=NCc2ccc(C(F)(F)F)cc2)NC1c1ccc(Cl)cc1 (stereo not drawn)	·	2	·	·	7
Cc1ccc(CN(C)C[C@H]2OCc3cnnn3CCCC(=O)N([C@H](C)CO)C[C@@H]2C)cc1	·	0	·	·	-8
O=c1oc2c(-c3ccc([N+](=O)[O-])cc3)cc(O)cc2s1	3	7	0	-5	-18
CCOC(=O)NCc1ccc(S(=O)(=O)Nc2ccc(C)cc2)cc1	14	44*	10	-20	-1
O=C1CCCCC(=O)[C@H](O)C[C@H](c2ccccc2)O1	·	1	·	·	-4
N#C/C(N=Nc1ccccc1O)=N\Nc1ccccc1O	18	3	16	-15	66*
CCC(C(=O)OCC(=O)C1(O)CCC2C3CCC4=CC(=O)CCC4(C)C3C(O)CC21C)C(C)C (stereo not drawn)	·	14	·	·	62*
CCc1ccccc1N1CC(C(=O)Nc2nccs2)CC1=O (stereo not drawn)	1	1	2	-6	13
Cc1ccc(CN(C(=O)Cc2cccs2)C(C(=O)NC2CCCC2)c2ccncc2)cc1 (stereo not drawn)	-2	1	0	-1	6
COc1cccc(NC(=O)CCc2nc(-c3ccccc3F)no2)c1	3	7	3	4	5
SMILES	OXTR agonist	TAAR1 agonist	V1aR counter	OXTR potentiator	TAAR1 antagonist
CN(C)CCN(C(=O)c1ccc(S(=O)(=O)N2CCCC2)cc1)c1nc2ccc(Br)cc2s1	2	7	2	-8	-20
O=C(NNC(=S)Nc1ccc(OC(F)F)cc1)c1cc2c(s1)CCCC2	-1	5	1	-7	-26
Cc1ccc(CNC(=O)c2cccc3c2C(=O)c2ccc(N4CCOCC4)cc2S3(=O)=O)cc1	1	23	2	-6	40
Nc1nonc1N/N=C\c1ccccc1	-1	41*	0	4	-22
CCOC(=O)C1CCCN(C(=O)CNC(=O)c2nn(-c3ccc(OC)c(Cl)c3)c(=O)c3ccccc23)C1 (stereo not drawn)	-2	38*	-2	0	51*
CN(C)S(=O)(=O)c1cccc(C(=O)OCC(=O)Nc2sccc2C(N)=O)c1	18	41*	10	-25	75*
COC(=O)C1=CN(c2ccc(OC)cc2)C(N)=C(C#N)C1c1ccc(OC)cc1 (stereo not drawn)	·	2	·	·	8
COc1ccccc1N1CCN(C(=O)c2ccc(COc3cccc4c3OC(C)(C)C4)cc2)CC1	-1	0	0	-1	56*
Nc1ccccc1SC1CC(=O)N(c2ccc(Cl)c(Cl)c2)C1=O (stereo not drawn)	14	19	12	-22	59*
O=C1NC[C@@H](CCCCN2C[C@H](Cc3ccc(O)cc3)N(CC3CCCCC3)C(=O)C2=O)N(CCC2CCCCC2)C1=O	·	43*	·	·	-4
O=C1NC[C@H](c2ccccc2)OC(=O)[C@@H](Cc2ccc(F)cc2)C/C=C\C[C@H]1CC(=O)N(CCO)Cc1ccccc1	2	49*	2	-11	81*
C=CC[C@H](CC(=O)N(CCO)Cc1ccccc1)C(=O)NC[C@H](OC(=O)[C@@H](CC=C)CC(=O)OC(C)(C)C)c1ccccc1	-1	13	-1	-7	49*
O=C(Nc1ccc(F)cc1)Nc1ccc(S(=O)(=O)N2CCCC2)cc1	16	48*	12	-14	51*
C[C@H](CO)N1C[C@H](C)[C@H](CN(C)C(=O)Nc2cccc(F)c2)OCc2cnnn2CCCC1=O	·	2	·	·	4
O=C(CN1CCN(Cc2ccc3c(c2)OCO3)CC1)c1c[nH]c2ccccc12	9	38*	3	-12	2
C[C@H](CO)N1C[C@H](C)[C@@H](CN(C)C(=O)Nc2ccc(C(F)(F)F)cc2)Oc2c(NC(=O)Nc3ccc(C(F)(F)F)cc3)cccc2C1=O	3	10	5	0	58*
CC1(C(=O)NS(=O)(=O)c2ccccc2)CCN1C(=O)COc1ccc(Cl)cc1 (stereo not drawn)	·	1	·	·	-1
COc1ccc2c(c1)[nH]c1c(=O)n(Cc3ccco3)cnc12	10	47*	11	-14	36
COc1ccc(NC(=O)c2cc(-c3ccncc3)nc3ccc(Br)cc23)cc1OC	4	15	2	-14	53*
CC(C)(C)NC(=S)NNC(=O)[C@H]1C[C@@H]1c1ccccc1	0	0	0	-2	-3
Cc1ccc(C(=O)N2N=C(c3ccc(NS(C)(=O)=O)cc3)CC2c2cccs2)cc1 (stereo not drawn)	-1	6	0	-5	-7
